According to ChEMBL document CHEMBL2069201, “N-Benzoyl anthranilic acid derivatives as selective inhibitors of aldo-keto reductase AKR1C3” (Bioorg Med Chem Lett, 2012):
Where a chain is given by its changes, count along the chain named. pIC50: −log10 of the molar value. Active and inactive are the calls of the source. The rule behind the calls is not given here.

Columns and labels:
[1] = target: T1, Aldo-keto reductase family 1 member C3 (Homo sapiens) (UniProt P42330); assay: Inhibition of recombinant AKR1C3 using 1-acenaphthenol as substrate at 10 uM by spectrophotometry
T1 sequence (whole entry): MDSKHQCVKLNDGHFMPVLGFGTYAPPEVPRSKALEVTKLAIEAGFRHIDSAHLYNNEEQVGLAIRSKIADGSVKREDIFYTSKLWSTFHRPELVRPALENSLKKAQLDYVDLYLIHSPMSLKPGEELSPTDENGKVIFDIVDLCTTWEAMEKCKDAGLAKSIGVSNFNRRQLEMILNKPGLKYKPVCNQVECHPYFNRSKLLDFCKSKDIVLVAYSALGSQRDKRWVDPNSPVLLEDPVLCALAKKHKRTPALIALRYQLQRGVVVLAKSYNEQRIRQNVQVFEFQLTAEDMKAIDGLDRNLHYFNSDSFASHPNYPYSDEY
Summary of the method: (§1)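 Oxidation of 1-acenaphthenol was run with 2.3 mM NAD+ in 100 mM phosphate pH 9.0 containing 0.005% Triton X-114 and 5% DMSO. Substrate/enzyme were 30 µM/0.1 µM for AKR1C1, 60 µM/0.3 µM for AKR1C2 and 100 µM/1.5 µM for AKR1C3. NADH rise was read at 340 nm from initial velocities. […] Mean of two experiments.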

[2] = target: T2, Aldo-keto reductase family 1 member C2 (Homo sapiens) (UniProt P52895); assay: Inhibition of recombinant AKR1C2 using 1-acenaphthenol as substrate at 10 uM by spectrophotometry; summary of the method: as §1
T2 sequence (whole entry): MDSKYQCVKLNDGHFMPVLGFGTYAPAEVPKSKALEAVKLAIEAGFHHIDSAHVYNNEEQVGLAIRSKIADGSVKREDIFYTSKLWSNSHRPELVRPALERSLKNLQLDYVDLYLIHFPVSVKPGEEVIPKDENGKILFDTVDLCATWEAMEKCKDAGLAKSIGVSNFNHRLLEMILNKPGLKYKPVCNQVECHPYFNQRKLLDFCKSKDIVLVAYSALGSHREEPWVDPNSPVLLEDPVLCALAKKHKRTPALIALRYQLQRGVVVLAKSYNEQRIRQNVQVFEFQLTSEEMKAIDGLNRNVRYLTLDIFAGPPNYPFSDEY

[3] = target: T3, Aldo-keto reductase family 1 member C1 (Homo sapiens, UniProt Q04828); assay: Inhibition of recombinant AKR1C1 using 1-acenaphthenol as substrate by spectrophotometry; summary of the method: as §1
T3 sequence (Q04828 whole entry): T2 sequence (whole entry) with V38T, H47R, V54L, S87C, M151V, H170R, L172Q

[4] = target: T4, Aldo-keto reductase family 1 member C1 (Homo sapiens) (UniProt Q04828); assay: Inhibition of recombinant AKR1C1 using 1-acenaphthenol as substrate at 10 uM by spectrophotometry; summary of the method: as §1
T4 sequence (whole entry): T2 sequence (whole entry) with V38T, H47R, V54L, S87C, M151V, H170R, L172Q

[5] = target: T5, Aldo-keto reductase family 1 member C2 (Homo sapiens, UniProt P52895); assay: Inhibition of recombinant AKR1C2 using 1-acenaphthenol as substrate by spectrophotometry; summary of the method: as §1
T5 sequence (P52895 whole entry): T2 sequence (whole entry)

[6] = target: T6, Aldo-keto reductase family 1 member C3 (Homo sapiens, UniProt P42330); assay: Inhibition of recombinant AKR1C3 using 1-acenaphthenol as substrate by spectrophotometry; summary of the method: as §1
T6 sequence (P42330 whole entry): T1 sequence (whole entry)

[7] = target: T5, Aldo-keto reductase family 1 member C2; assay: Inhibition of recombinant AKR1C2 using S-tetralol as substrate by fluorimetry
Summary of the method: (§2)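 Continuous NADP+-dependent oxidation of S-tetralol, read as NADPH fluorescence at 340/460 nm. Buffer was 100 mM phosphate pH 7.0 with 200 µM NADP+ and 4% DMSO. […] Enzyme was 111, 86, 95 and 184 nM respectively. Initial velocities were fitted to give IC50. Mean of two independent experiments.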

[8] = target: T6, Aldo-keto reductase family 1 member C3; assay: Inhibition of recombinant AKR1C3 using S-tetralol as substrate by fluorimetry; summary of the method: as §2
[9] = target: T3, Aldo-keto reductase family 1 member C1; assay: Inhibition of recombinant AKR1C1 using S-tetralol as substrate by fluorimetry; summary of the method: as §2
Homo sapiens [10] = species: Homo sapiens; assay: Selectivity ratio of IC50 for AKR1C2 to AKR1C3
Summary of the method: (§3)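 Fold selectivity for AKR1C3 was calculated from IC50 values of the secondary assay. That assay followed fluorimetric NADP+-dependent S-tetralol oxidation at pH 7.0, with substrate at each isoform's Km.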

Homo sapiens [11] = species: Homo sapiens; assay: Selectivity ratio of IC50 for AKR1C1 to AKR1C3; summary of the method: as §3
Homo sapiens [12] = species: Homo sapiens; assay: Selectivity ratio of IC50 for AKR1C4 to AKR1C3; summary of the method: as §3
[13] = target: T7, Aldo-keto reductase family 1 member C4 (Homo sapiens, UniProt P17516); assay: Inhibition of recombinant AKR1C4 using S-tetralol as substrate by fluorimetry
T7 sequence (P17516 whole entry): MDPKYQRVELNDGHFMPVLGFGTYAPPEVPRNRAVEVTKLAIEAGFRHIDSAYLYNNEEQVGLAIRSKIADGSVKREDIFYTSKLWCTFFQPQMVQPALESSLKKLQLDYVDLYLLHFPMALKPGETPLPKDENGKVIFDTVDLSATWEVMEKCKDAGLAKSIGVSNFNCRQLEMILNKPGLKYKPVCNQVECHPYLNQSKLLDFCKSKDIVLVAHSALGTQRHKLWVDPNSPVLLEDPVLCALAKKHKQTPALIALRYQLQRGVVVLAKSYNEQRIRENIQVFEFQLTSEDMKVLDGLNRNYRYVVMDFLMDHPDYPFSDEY
Summary of the method: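 Continuous NADP+-dependent oxidation of S-tetralol, read as NADPH fluorescence at 340/460 nm. Buffer was 100 mM phosphate pH 7.0 with 200 µM NADP+ and 4% DMSO. Initial velocities were fitted to give IC50. Mean of two independent experiments.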

Compound	inhibition [1]	inhibition [2]	pIC50 [3]	inhibition [4]	pIC50 [5]	pIC50 [6]	pIC50 [7]	pIC50 [8]	pIC50 [9]	Ratio IC50 (Homo sapiens [10])	Ratio IC50 (Homo sapiens [11])	Ratio IC50 (Homo sapiens [12])	pIC50 [13]
CCCCOc1cccc(C(=O)Nc2ccc(Br)cc2C(=O)O)c1	30.4%	70.5%	5.31	65.9%	5.31	–	–	–	–	–	–	–	–
COc1cc(NC(=O)c2cccc(N)c2)c(C(=O)O)cc1OC	5.6%	20.2%	–	18%	–	–	–	–	–	–	–	–	–
CCCCOc1cc(C(=O)Nc2ccccc2C(=O)O)ccc1[N+](=O)[O-]	47.2%	58.3%	5.49	70.8%	5.19	5.12	–	–	–	–	–	–	–
Nc1cccc(C(=O)Nc2ccc(O)cc2C(=O)O)c1	5.6%	28.7%	–	9.7%	–	–	–	–	–	–	–	–	–
Cc1cc(Cl)cc(C(=O)O)c1NC(=O)c1cccc([N+](=O)[O-])c1	inactive	22.5%	–	inactive	–	–	–	–	–	–	–	–	–
O=C(Nc1ccc([N+](=O)[O-])cc1C(=O)O)c1cccc(O)c1	87.9%	10.4%	–	11.8%	–	5.59	4.38	6.08	4.45	–	–	–	–
Nc1cccc(C(=O)Nc2ccccc2C(=O)O)c1	inactive	inactive	–	8%	–	–	–	–	–	–	–	–	–
COc1cc(NC(=O)c2cccc(O)c2)c(C(=O)O)cc1OC	70.2%	29.4%	–	11.8%	–	5.28	4.52	5.54	4.06	10	30	18	4.29
COc1cc(NC(=O)c2cccc([N+](=O)[O-])c2)c(C(=O)O)cc1OC	3.5%	inactive	–	22.2%	–	–	–	–	–	–	–	–	–
O=C(Nc1ccc(O)cc1C(=O)O)c1cccc([N+](=O)[O-])c1	1.9%	31.6%	–	inactive	–	–	–	–	–	–	–	–	–
O=C(Nc1ccc(Br)cc1C(=O)O)c1ccc(F)c([N+](=O)[O-])c1	5.6%	33.6%	5.08	53.2%	4.81	–	–	–	–	–	–	–	–
CCOc1cccc(C(=O)Nc2ccc(Br)cc2C(=O)O)c1	19.1%	36.8%	4.69	31.9%	4.77	–	–	–	–	–	–	–	–
O=C(Nc1ccc(Br)cc1C(=O)O)c1cccc(O)c1	89.6%	16.7%	–	21.6%	–	5.72	4.20	6.46	4.00	180	286	86	4.52
O=C(Nc1ccc(Cl)cc1C(=O)O)c1cccc(O)c1	77.8%	6.7%	–	17.4%	–	5.66	4.30	6.51	4.29	162	164	65	4.70
O=C(Nc1ccc(Cl)cc1C(=O)O)c1cccc([N+](=O)[O-])c1	3.4%	23.4%	–	inactive	–	–	–	–	–	–	–	–	–
O=C(Nc1ccccc1C(=O)O)c1cccc(O)c1	42.1%	inactive	–	inactive	–	4.90	4.32	5.28	< 4.00	9	> 19	> 19	–
